This is an account of results in ChEMBL document CHEMBL4049426, “Identification of the Clinical Candidate (R)-(1-(4-Fluorophenyl)-6-((1-methyl-1H-pyrazol-4-yl)sulfonyl)-4,4a,5,6,7,8-hexahydro-1H-pyrazolo[3,4-g]isoquinolin-4a-yl)(4-(trifluoromethyl)pyridin-2-yl)methanone (CORT125134): A Selective Glucocorticoid Receptor (GR) Antagonist” (J Med Chem, 2017).

pIC50, pKi: −log10 of the molar value. Calls of active or inactive are those of the source. The rule behind the calls is not given here.

One series concerns the target Cytochrome P450 3A4 (Homo sapiens, UniProt P08684). The experiment in a line: Induction of CYP3A4 in human hepatocytes. Format: ADME, cell-based.
For series [1], the species on record is Macaca mulatta. As to the kind of experiment: (§1) Antagonist activity at monkey glucocorticoid receptor in primary hepatocytes assessed as dexamethasone-induced tyrosine amino transferase activity preincubated for 30 mins followed by dexamethasone addition measured after 20 hrs. It is filed as cell-based.
Series [2] in a line: as §1. It is filed as cell-based, Macaca mulatta.
Series [3] concerns the target T1, Glucocorticoid receptor (Rattus norvegicus, UniProt P06536).
T1 sequence (P06536 whole entry): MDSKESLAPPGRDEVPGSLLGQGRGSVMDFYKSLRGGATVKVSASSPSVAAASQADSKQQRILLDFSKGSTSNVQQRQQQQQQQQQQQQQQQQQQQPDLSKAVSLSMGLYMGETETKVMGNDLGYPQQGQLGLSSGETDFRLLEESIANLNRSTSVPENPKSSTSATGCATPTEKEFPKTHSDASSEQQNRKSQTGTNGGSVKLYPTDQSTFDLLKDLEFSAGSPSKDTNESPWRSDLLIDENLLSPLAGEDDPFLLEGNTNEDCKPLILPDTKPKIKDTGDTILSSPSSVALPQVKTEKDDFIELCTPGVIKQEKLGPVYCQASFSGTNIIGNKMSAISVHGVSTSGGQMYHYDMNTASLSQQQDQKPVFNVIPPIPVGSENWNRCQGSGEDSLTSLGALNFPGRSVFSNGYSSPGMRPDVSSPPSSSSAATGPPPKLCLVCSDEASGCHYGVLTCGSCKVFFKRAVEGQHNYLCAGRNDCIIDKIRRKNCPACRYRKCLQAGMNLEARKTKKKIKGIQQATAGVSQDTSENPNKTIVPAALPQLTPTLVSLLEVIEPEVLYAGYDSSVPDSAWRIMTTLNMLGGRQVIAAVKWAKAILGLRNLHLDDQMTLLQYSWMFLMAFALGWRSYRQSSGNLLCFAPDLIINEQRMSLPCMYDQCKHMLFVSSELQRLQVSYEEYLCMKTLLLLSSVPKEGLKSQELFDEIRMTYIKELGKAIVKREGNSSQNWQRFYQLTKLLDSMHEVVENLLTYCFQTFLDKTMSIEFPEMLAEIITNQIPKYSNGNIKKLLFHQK
The experiment in a line: (§2) Antagonist activity at rat glucocorticoid receptor in primary hepatocytes assessed as dexamethasone-induced tyrosine amino transferase activity preincubated for 30 mins followed by dexamethasone addition measured after 20 hrs. Format: cell-based.

Series [4] addresses T2, Glucocorticoid receptor (Rattus norvegicus) (UniProt P06536).
T2 sequence (whole entry): T1 sequence (P06536 whole entry)
The series is described as §2. Format: cell-based.

The species entered for series [5] is Macaca mulatta. The experiment in a line: Agonist activity at monkey glucocorticoid receptor in primary hepatocytes assessed as induction of tyrosine amino transferase activity measured after 20 hrs. It is filed as cell-based.
Series [6] deals with T3, Glucocorticoid receptor (Homo sapiens) (UniProt P04150).
T3 sequence (whole entry): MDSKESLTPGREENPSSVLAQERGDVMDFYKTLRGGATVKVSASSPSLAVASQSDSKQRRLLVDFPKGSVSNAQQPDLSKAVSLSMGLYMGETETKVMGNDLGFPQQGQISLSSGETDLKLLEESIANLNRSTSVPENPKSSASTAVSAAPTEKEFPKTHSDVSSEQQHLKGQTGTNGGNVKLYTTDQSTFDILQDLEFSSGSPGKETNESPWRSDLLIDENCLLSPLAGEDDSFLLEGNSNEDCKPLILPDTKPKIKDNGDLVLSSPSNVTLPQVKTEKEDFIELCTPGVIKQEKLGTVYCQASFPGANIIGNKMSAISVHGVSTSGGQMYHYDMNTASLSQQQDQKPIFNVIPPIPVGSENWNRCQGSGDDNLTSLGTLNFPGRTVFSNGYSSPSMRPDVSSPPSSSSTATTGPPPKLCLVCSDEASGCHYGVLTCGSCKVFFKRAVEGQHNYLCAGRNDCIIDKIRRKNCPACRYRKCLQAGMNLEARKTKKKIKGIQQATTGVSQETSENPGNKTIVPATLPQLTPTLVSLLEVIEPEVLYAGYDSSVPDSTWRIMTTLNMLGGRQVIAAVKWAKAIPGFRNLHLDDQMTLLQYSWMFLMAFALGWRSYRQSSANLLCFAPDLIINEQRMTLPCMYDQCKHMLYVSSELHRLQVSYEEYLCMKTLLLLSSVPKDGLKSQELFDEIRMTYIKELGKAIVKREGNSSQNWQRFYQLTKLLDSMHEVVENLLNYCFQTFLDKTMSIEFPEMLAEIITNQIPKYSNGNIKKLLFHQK
The experiment in a line: (§3) Antagonist activity at glucocorticoid receptor in human primary hepatocytes assessed as inhibition of dexamethasone-induced tyrosine amino transferase activity preincubated for 30 mins followed by dexamethasone addition measured after 20 hrs. Format: cell-based.

Series [7] has as its target T4, Glucocorticoid receptor (Homo sapiens, UniProt P04150).
T4 sequence (P04150 whole entry): T3 sequence (whole entry)
The series is described as §3. It is filed as cell-based.

Series [8] in a line: Oral bioavailability in monkey plasma at 20 mg/kg measured up to 24 hrs by LC/MS analysis. Format: ADME, organism-based, Macaca mulatta. Conditions: rhesus monkey. The method in brief: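 Monkey i.v./p.o. study: oral 20mg/kg in 10% DMSO, 0.1% Tween 80, 0.5% hydroxypropylmethylcellulose in water; i.v. dose 1mg/kg.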
The subject of another series is Rattus norvegicus. As to the kind of experiment: In vivo antagonist activity at glucocorticoid receptor in Sprague-Dawley rat assessed as reduction in cortisone-induced plasma glucose levels at 7.5 mg/kg, po bid via gavage for 6 days pretreated for 12 hrs followed by cortisone 21-acetate treatment measured 24 hrs after last cortisone 21-acetate treatment. It is filed as functional, organism-based. A digest of the protocol:
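Male Sprague Dawley rats (200-250 g) got vehicle daily for a 3-day baseline, then groups of eight were dosed. Test agent was suspended in DMSO:Tween 80:0.5% HPMC (10:0.1:89.9) and given by oral gavage twice daily for 6 days. Cortisone 21-acetate was given at 30 mg/kg s.c. once daily in 1% methylcellulose. Tail-vein blood was taken 24 h after the last cortisone dose (12 h after the last test dose). Glucose was read with a clinical reagent and insulin by rat ELISA.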

The next series concerns the target Cytochrome P450 2D6 (Homo sapiens, UniProt P10635). As to the kind of experiment: Inhibition of CYP2D6 (unknown origin). It is filed as ADME.
Series [9] concerns the target T3, Glucocorticoid receptor (Homo sapiens). The experiment in a line: Agonist activity at glucocorticoid receptor in human HepG2 cells assessed as induction of tyrosine amino transferase activity measured after 20 hrs. Conditions: in the assay text read “primary hepatocytes” for “HepG2 cells”. It is filed as cell-based. A digest of the protocol: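 HepG2 cells in charcoal-stripped FBS RPMI, 25,000 cells/well, 24 h; assay media with 10 µM forskolin. 30 min pre-incubation in 0.1% DMSO, then compound (8-point half-log, 10 µM to 0.003 µM final) for 20 h at 37°C. TAT in lysate with tyrosine, alpha-ketoglutarate and pyridoxal phosphate, 2 h at 37°C, KOH stop, A340. EC50 from 4-parameter fit of % activation of basal TAT.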

Chain of Cytochrome P450 3A4 (P08684 whole entry): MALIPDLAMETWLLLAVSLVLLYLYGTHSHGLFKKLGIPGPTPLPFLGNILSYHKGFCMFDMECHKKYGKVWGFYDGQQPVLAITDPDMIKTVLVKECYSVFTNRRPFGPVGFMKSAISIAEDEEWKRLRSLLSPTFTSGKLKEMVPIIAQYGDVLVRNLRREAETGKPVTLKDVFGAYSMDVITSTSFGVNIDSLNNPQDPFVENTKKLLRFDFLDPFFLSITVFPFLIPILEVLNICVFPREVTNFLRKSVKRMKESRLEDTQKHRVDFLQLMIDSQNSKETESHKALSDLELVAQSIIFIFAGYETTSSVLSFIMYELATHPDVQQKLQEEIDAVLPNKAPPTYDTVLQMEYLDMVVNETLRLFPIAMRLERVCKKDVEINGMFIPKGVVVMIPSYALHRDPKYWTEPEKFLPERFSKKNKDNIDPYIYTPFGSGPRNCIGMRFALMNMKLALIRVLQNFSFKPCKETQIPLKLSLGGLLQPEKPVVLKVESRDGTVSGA
Chain of Cytochrome P450 2D6 (P10635 whole entry): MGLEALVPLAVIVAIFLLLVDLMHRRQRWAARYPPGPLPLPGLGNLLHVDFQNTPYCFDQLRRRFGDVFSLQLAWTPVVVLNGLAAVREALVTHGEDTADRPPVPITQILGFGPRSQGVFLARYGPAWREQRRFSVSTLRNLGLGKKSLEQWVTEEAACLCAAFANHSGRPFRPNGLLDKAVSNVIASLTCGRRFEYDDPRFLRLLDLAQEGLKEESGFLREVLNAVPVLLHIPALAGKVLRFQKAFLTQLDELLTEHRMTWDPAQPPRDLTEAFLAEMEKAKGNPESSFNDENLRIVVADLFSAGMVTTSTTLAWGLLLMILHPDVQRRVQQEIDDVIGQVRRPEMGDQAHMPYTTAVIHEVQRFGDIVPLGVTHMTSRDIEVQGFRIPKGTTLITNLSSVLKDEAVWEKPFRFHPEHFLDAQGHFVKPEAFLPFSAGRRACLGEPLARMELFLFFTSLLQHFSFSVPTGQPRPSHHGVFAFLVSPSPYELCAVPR

For `Cn1cc(S(=O)(=O)N2CCC3=Cc4c(cnn4-c4ccc(F)cc4)C[C@]3(C(=O)c3cc(C(F)(F)F)ccn3)C2)cn1` [RELACORILANT], the Activity result on Cytochrome P450 3A4 is “Not Active”. The results for the Imax (in the series listed under Macaca mulatta [1]; in [4]; in series [6]) were 99%, 54.2% and 100%, respectively. Moreover, the pKi (usually −log10 of the Ki, conventionally taken in molar units) in series [2] was 6.68; on Glucocorticoid receptor [3] it was 7.92; on Glucocorticoid receptor [7], 7.09. For the same molecule, the Emax (in the series listed under Macaca mulatta [5]; in series [9]) was 0% in each case. Besides, the bioavailability (commonly the share of a dose that reaches the circulation, judged against a reference dose that is usually intravenous) in series [8] came out at 88%. Also, the inhibition entry in the series on Rattus norvegicus is “Active”. At Cytochrome P450 2D6, the pIC50 – broadly, −log10 of the IC50, conventionally taken in molar units – was 5.05.
